In paper PMC11303814 (Nature Communications, 2024):
Changes are numbered by the printed parent chain. Entries after “also recorded” stand apart in the source; their conditions may differ.

What was measured:
Format in all cases: cell-based
[1] = target: T1, wild-type rP2X7 (Rattus norvegicus, UniProt Q64663); experiment: TEVC efficacy experiments, wild-type rP2X7 in oocytes; settings: WT rP2X7, identical concentrations of ATP and BzATP
T1 sequence (Q64663 1-595): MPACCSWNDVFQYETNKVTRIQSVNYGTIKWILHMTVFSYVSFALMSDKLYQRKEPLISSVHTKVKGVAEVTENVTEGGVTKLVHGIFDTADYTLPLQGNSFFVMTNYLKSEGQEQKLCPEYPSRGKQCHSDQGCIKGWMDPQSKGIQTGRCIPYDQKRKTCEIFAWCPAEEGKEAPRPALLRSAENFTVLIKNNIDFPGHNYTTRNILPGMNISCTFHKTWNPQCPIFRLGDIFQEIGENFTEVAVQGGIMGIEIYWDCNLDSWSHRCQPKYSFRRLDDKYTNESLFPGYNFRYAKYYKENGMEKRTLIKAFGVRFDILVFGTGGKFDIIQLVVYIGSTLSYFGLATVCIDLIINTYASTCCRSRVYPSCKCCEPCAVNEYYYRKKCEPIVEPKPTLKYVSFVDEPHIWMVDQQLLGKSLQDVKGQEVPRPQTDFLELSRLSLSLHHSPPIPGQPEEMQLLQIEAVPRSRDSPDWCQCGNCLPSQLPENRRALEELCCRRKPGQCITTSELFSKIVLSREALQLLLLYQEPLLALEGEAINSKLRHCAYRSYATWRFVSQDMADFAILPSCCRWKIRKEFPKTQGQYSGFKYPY
In short: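 Oocytes expressing rP2X7 (~20 h after mRNA injection), TEVC in pH 7.4 HEPES/flufenamic acid buffer. Each oocyte first received 100 µM ATP as the normalization reference, then sequentially 50 µM ATP, 50 µM BzATP, 100 µM ATP and 100 µM BzATP, with buffer washout to baseline between applications. Normalized currents are from triplicates per concentration per construct; mean ± SD.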

[2] = target: T2, rP2X7-Q143A (Rattus norvegicus, UniProt Q64663, Q143A); experiment: TEVC deactivation time; settings: after 100 μM ATP or 10 μM BzATP
T2 sequence (Q64663 1-595 Q143A): T1 sequence (Q64663 1-595) with Q143A
In short: (§1)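 Xenopus oocytes injected with 50 nL of 10 ng/µL mutant rP2X7 mRNA, expressed ~20 h, clamped in pH 7.4 HEPES buffer with 0.1 mM flufenamic acid and EDTA. Currents were evoked by 100 µM ATP or 10 µM BzATP. τ is the time for current to return to 63% of baseline after agonist removal, from a one- or two-phase decay fit. Done in triplicate over first to third applications per oocyte; mean ± SD.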

[3] = target: T3, rP2X7 K127A (Rattus norvegicus, UniProt Q64663, K127A); experiment: TEVC deactivation time; settings: after 100 μM ATP or 10 μM BzATP
T3 sequence (Q64663 1-595 K127A): T1 sequence (Q64663 1-595) with K127A
In short: as §1

deactivation lifetime τ [2] | deactivation lifetime τ [3] | Molecule | efficacy (agonist character, current amplitude) [1]
1.2 ± 0.1 s | 2.3 ± 0.7 s | Nc1ncnc2c1ncn2[C@@H]1O[C@H](COP(=O)(O)OP(=O)(O)OP(=O)(O)O)[C@@H](O)[C@H]1O [ATP] | partial agonist
7.1 ± 0.6 s | 21 ± 6.2 s | BzATP | full agonist; also recorded: greater inward current than ATP
